# Beta2AR agonist: activates human beta-2 adrenergic receptor causing internalization; 340,000 compounds, 0.43% hits; Am2.2-beta2AR cells, FAP receptor internalization, flow cytometry; response, % (test concentration not listed); P07550;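 active = response above a set limit, near 3 SD of response in nonfluorescent compounds, cut at about 42% in these data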
# GRK2 inh: inhibitors of human GRK2 displacing RNA aptamer; P25098; bead flow cytometry, FAM-aptamer displacement from GRK2; inhibition of aptamer binding, % at 10 µM; 330,000 compounds, 0.59% hits;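 active = inhibition of aptamer binding above 40%, roughly 3 SD of noise, on plates passing a quality check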;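 also: median bead fluorescence of bound FAM aptamer so fluorescent compounds give negative values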
# ABHD5-PLIN5 inh: ABHD5-PLIN5 protein interaction inhibition; 360,000 compounds, 0.78% hits; inhibition, % at 4 µM; Q00G26+Q8WTS1; AID 602281; Split G. princeps luciferase complementation, luminescence, 4 h;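 active = inhibition above the mean inhibition across every tested compound plus 3 SD, cut at about 22% in these data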;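 also: 0% = DMSO only wells and the 100% control is not disclosed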
# Target sequence (Q00G26 whole entry, looked up): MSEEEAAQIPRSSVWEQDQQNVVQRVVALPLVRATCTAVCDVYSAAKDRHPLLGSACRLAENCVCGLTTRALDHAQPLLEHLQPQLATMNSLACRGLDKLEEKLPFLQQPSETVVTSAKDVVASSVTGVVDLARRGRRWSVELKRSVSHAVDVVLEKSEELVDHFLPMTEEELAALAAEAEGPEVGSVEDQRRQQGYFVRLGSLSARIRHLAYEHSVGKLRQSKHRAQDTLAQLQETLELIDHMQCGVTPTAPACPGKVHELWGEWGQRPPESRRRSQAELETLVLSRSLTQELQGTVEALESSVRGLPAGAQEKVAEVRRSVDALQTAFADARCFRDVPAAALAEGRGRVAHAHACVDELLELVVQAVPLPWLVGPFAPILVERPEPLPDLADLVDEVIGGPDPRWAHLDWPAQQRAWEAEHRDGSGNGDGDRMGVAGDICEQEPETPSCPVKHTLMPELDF
# Target sequence (Q8WTS1 whole entry, looked up): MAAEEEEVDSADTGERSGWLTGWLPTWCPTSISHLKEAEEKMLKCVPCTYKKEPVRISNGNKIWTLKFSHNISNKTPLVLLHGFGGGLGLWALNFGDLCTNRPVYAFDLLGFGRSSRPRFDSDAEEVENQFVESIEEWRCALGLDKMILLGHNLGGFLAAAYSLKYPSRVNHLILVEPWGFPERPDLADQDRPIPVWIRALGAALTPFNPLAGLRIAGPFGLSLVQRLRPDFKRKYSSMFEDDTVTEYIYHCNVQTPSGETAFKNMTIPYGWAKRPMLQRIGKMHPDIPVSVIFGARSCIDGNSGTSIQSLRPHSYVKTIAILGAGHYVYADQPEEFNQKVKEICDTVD
# SENP1 FRET inh: SENP1 (human) catalytic domain inhibition | Q9P0U3 | recombinant SENP1 catalytic domain, CyPet-SUMO1-YPet FRET cleavage | inhibition, % at 10 µM | 360,000 compounds, 0.21% hits | AID 624204;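 active = inhibition at least 30% at 10 µM, raw YFP signal under a set limit, fluorescence ratio 0.5 to 1.5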;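 also: 0% = enzyme with DMSO and 100% = no enzyme wells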
#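 system = hSENP1 catalytic domain, recombinant | reagent = SFCypet-SUMO1-SFYpet substrate at 25 nM | doses = one dose per compound, 10 µM, 0.5% DMSO | incubation = enzyme reaction for 50 min at room temperature, dark | measured by = FRET, CFP and YFP emission | controls = no-enzyme low, enzyme-DMSO high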
# NadD block: NadD (S. aureus) enzyme inhibition; purified NadD enzyme, colorimetric absorbance read-out; inhibition, % at 20 µM; 360,000 compounds, 0.78% hits; AID 602399; in the data active = inhibition above about 26%
# NadD conf: confirmation of Staphylococcus aureus NadD inhibitors | 2,000 compounds, 13% hits | purified S. aureus NadD, colorimetric enzyme assay | shares compounds with NadD block | inhibition, % at 20 µM; in the data active = inhibition mostly above about 42%, no sharp cut-off; inactive = mostly below about 42%
# The depositor's hits bear a star; . = no result shown. Compounds with a hit are over-represented: about 2.5% of the library has one in this group of screens.
SMILES,Beta2AR agonist,GRK2 inh,ABHD5-PLIN5 inh,SENP1 FRET inh,NadD block,NadD conf
COc1ccc([C@H]2CC(=O)C=C(c3c(C)cc(C)cc3C)C2)cc1,6,4,-4,-1,-7,.
CC(NC(=O)c1ccc(NC(=O)CC2SC(N3CCCC3)=NC2=O)cc1)c1ccc(S(N)(=O)=O)cc1 (stereo not drawn),-2,2,10,0,2,.
C/C(=C/CCC(C)[C@H]1CC[C@@]2(C)C3=C(CC[C@]12C)[C@@]1(C)CCC(=O)C(C)(C)[C@@H]1CC3)C(=O)O (stereo partly drawn),4,4,1,0,45*,13
CC(=O)Cn1cnc2c(sc3nc(C)cc(C)c32)c1=O,-8,2,-7,-2,2,.
O=[N+]([O-])c1ccccc1/C=C/C=N/Nc1ccc(S(=O)(=O)Nc2ccc(Cl)cc2)cc1[N+](=O)[O-],0,0,6,6,26*,2
COc1cccc(N(C(=O)c2ccco2)c2nc(-c3sc(NC(=O)c4ccco4)nc3C)cs2)c1,3,0,-3,-16,36*,46
C#CCn1c(=NC(=O)c2ccc(S(=O)(=O)N3CCCc4ccccc43)cc2)sc2cc(S(N)(=O)=O)ccc21,5,4,2,-6,50*,39
COc1cccc(C=C(C#N)C(=O)c2ccccc2)c1,.,.,12,-30,32*,18
COc1ccc(Nc2nnc(SC(C(=O)Nc3ccc(OC)c(Cl)c3)c3ccccc3)s2)cc1 (stereo not drawn),15,0,-5,0,32*,48
Cc1cc(N2CCN(C)CC2)nc2ccc(NC(=S)N3CCN(c4cccc(Cl)c4)CC3)cc12,26,0,10,-23,-1,.
C/C(=N\Nc1ccc(S(=O)(=O)Nc2ccccc2)cc1[N+](=O)[O-])c1ccc(N2CCOCC2)cc1,4,3,8,1,42*,14
O=C(O)CC/C(=C\c1ccccc1[N+](=O)[O-])c1nc2ccccc2s1,7,1,-2,-1,0,.
N#Cc1c(OCC(=O)c2ccccc2)nc2c(c1-c1ccco1)CCc1ccccc1-2,2,2,3,-31,32*,30
CCCCN(C(=O)COC(=O)C1(c2ccccc2)CC1)c1c(N)n(CCC)c(=O)[nH]c1=O,.,.,-6,-2,2,.
c1ccc2c(c1)-c1nc3ccccc3cc1C2N1CCOCC1 (stereo not drawn),0,.,1,0,-1,.
O=C(N/N=C/c1ccccn1)c1[nH]c2ccc([N+](=O)[O-])cc2c1-c1ccccc1,1,2,1,-3,67*,38
O=[N+]([O-])c1ccc2nc(SCc3cn4ccccc4n3)[nH]c2c1,-12,0,3,4,-6,.
COc1ccc(C)cc1-n1c(SCC(=O)Nc2cc(C)on2)nc2sc(C)c(C)c2c1=O,7,4,3,-1,36*,35
O=[N+]([O-])c1nn(-c2ccc3c(c2)OCCO3)n(O)c1=NCc1ccc(F)cc1,-6,0,0,3,-2,.
Cc1ccc(NC(=O)COC(=O)c2ccc(NC(=O)CC#N)cc2)cc1S(=O)(=O)N1CCOCC1,-1,0,1,-14,14,.
O=C(NCCN1C(=O)S/C(=C\c2ccc(Cl)c(Cl)c2)C1=O)c1ccc2c(c1)C(=O)N(Cc1ccncc1)C2=O,-10,0,10,-9,28*,-4
Cc1ccc(S(=O)(=O)NCc2ccccc2)cc1,2,.,9,2,-1,.
Nc1cc(=O)[nH]c(SCC(=O)N2N=C(c3ccc4ccccc4c3)CC2c2ccccc2)n1 (stereo not drawn),2,0,5,0,40*,39
COCC(=O)N1C[C@H]2CON(C)[C@H]2C[C@H]1c1cccc(-c2ccc(C#N)cc2)c1,1,.,-5,-1,3,.
O=c1[nH]c(=O)n(C2OC(CO)C(O)C2O)cc1N1CCOCC1 (stereo not drawn),-8,.,1,0,-6,.
COc1ccc(C(=O)N(Cc2ccco2)Cc2cccs2)c(O)c1,2,2,4,-1,-3,.
